The structures appear in SMILES notation.

The experiment addresses T1, CC1736 (Caulobacter vibrioides, UniProt Q9A7I7).
T1 sequence (Q9A7I7 1-148): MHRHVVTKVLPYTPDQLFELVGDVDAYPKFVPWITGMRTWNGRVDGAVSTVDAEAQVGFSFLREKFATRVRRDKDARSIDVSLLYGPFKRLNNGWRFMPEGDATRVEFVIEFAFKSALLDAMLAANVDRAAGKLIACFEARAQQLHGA
Put plainly: spin-column desalting separation, lipid extraction, HPLC-UV. Format: binding. A digest of the protocol:
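Protein (2-3 nmol; cytochrome c 8-10 nmol as control) incubated with ligand (0.005–0.27 mM) in 20 mM MES pH 6.4, 100 mM NaCl, 5.0 mM CaCl2, 0.1 mM dodecyl maltoside, 1.0 mM TCEP, 2% ethanol, 45 min, 30 °C. Desalting spin column; protein by Lowry; eluate lipids by reversed-phase HPLC-UV.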
In general, Kd refers to the constant that tells how readily two partners part at equilibrium. As to `COC1=C(OC)C(=O)C(C/C=C(\C)CC/C=C(\C)CCC=C(C)C)=C(C)C1=O` [Q3], the Kd came to 35 ± 16 µM.
The figure for `COC1=C(OC)C(=O)C(C/C=C(\C)CCC=C(C)C)=C(C)C1=O` [Q2] is 18 ± 2 µM.
The figure for `COC1=CC(=O)C(C)=C(C/C=C(\C)CC/C=C(\C)CCC=C(C)C)C1=O` [DMQ3] is 140 ± 77 µM.

The record behind these values is PMC3909687 (Biochimica et biophysica acta, 2012).
